Experimental data from ChEMBL document CHEMBL1150220, “Additional cytotoxic polyacetylenes from the marine sponge Petrosia species” (2001).
Converted amounts (≈) assume the structure as drawn.

Columns and labels:
Type in all cases: functional
Simian virus 40 [1] = assay: Inhibition of SV40 DNA replication assessed as [alpha32P]dATP formation at 250 uM after 90 mins by agarose gel electrophoresis; settings: Betapolyomavirus macacae, 1.5 h
Method in brief: (§1)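 Cell-free SV40 DNA replication in Tris creatine phosphate buffer (pH 7.7) with creatine kinase, 7 mM MgCl2, 0.5 mM DTT, 4 mM ATP, 200 µM UTP/GTP/CTP, 100 µM dATP/dGTP/dCTP, SV40 T-Ag, origin-containing pUC DNA and replication proteins. The [α-32P]dATP variant ran 90 min at 37 °C, was stopped with EDTA/SDS/tRNA, and DNA was resolved on 1.0% agarose (12-14 h, 2 V/cm) and autoradiographed.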

XF498 = assay: Cytotoxicity against human XF498 cells; settings: read-out: ED50 (the source's name)
HCT-15 = assay: Cytotoxicity against human HCT15 cells; settings: read-out: ED50 (the source's name)
A549 = assay: Cytotoxicity against human A549 cells; settings: read-out: ED50 (the source's name)
SK-MEL-2 = assay: Cytotoxicity against human SK-MEL-2 cells; settings: read-out: ED50 (the source's name)
SK-OV-3 = assay: Cytotoxicity against human SKOV3 cells; settings: read-out: ED50 (the source's name)
Simian virus 40 [2] = assay: Inhibition of SV40 DNA replication assessed as [alpha32P]dATP formation at 125 uM after 90 mins by agarose gel electrophoresis; settings: Betapolyomavirus macacae, 1.5 h; method in brief: as §1
Simian virus 40 [3] = assay: Inhibition of SV40 DNA replication assessed as [alpha32P]dATP formation at 500 uM after 90 mins by agarose gel electrophoresis; settings: Betapolyomavirus macacae, 1.5 h; method in brief: as §1

Row | SMILES | inhibition at 250 µM (Simian virus 40 [1]) [%] | EC50 (XF498) [µg/mL] | EC50 (HCT-15) [µg/mL] | EC50 (A549) [µg/mL] | EC50 (SK-MEL-2) [µg/mL] | EC50 (SK-OV-3) [µg/mL] | inhibition at 125 µM (Simian virus 40 [2]) [%] | inhibition at 500 µM (Simian virus 40 [3]) [%]
1 | C#CCCCCCCCCCCCCCCCC/C=C\CCCC/C=C\CCCCC#C[C@@H](O)C#CCCCCCC/C=C/[C@H](O)C#C | 70 | 5.8 (≈ 8.83 µM) | 2.5 (≈ 3.8 µM) | > 10 | 1.5 (≈ 2.28 µM) | 1.5 (≈ 2.28 µM) | 40 | 100
2 | C#C/C=C\CCCCCCCCCCCCCCC/C=C\CCCC/C=C\CCCCC#C[C@@H](O)C#CCCCCCC/C=C/[C@H](O)C#C | 86 | 2.5 (≈ 3.74 µM) | 1.7 (≈ 2.54 µM) | 11.3 (≈ 16.9 µM) | 0.8 (≈ 1.2 µM) | 2.2 (≈ 3.29 µM) | 59 | 100
3 | C#C/C=C\CCCCCCCCCCCCCC/C=C\CCC/C=C/C(O)CCCCC#C[C@H](O)C#CCCCCCC/C=C/[C@H](O)C#C (some centres not stated) | 94 | 8 (≈ 11.9 µM) | 5 (≈ 7.45 µM) | 26.3 (≈ 39.2 µM) | 2.3 (≈ 3.43 µM) | 1.9 (≈ 2.83 µM) | 79 | 100
4 | C#C/C=C\CCCCCCCCCCCCC/C=C\CCCC/C=C\CCCCC#C[C@@H](O)C#CCCCCCC/C=C/[C@H](O)C#C [NOR-3S,14S-PETROCORTYNE A] | 47 | 6.1 (≈ 9.52 µM) | 3.5 (≈ 5.46 µM) | 7.3 (≈ 11.4 µM) | 3.8 (≈ 5.93 µM) | 4.4 (≈ 6.86 µM) | 12 | 70
5 | C#C/C=C\CCCCCCCCCCCCCC/C=C\CCCC/C=C\CCCCc1cc(=O)cc(CCCCCC/C=C/C(O)C#C)o1 (configuration not stated) [PETROCORTYNE C] | 100 | > 10 | 7.5 (≈ 11.2 µM) | > 10 | 2.4 (≈ 3.58 µM) | 0.7 (≈ 1.04 µM) | 89 | 100
6 | C#C/C=C\CCCCCCCCCCCCC/C=C/C(=O)CCCC/C=C\CCCCC#C[C@@H](O)C#CCCCCCC/C=C/[C@H](O)C#C [PETROTETRAYNDIOL C] | 46 |  | 5.7 (≈ 8.52 µM) | > 10 | 4.1 (≈ 6.13 µM) | 4.2 (≈ 6.28 µM) | 45 | 81
7 | C#C/C=C\CCCCCCCCCCCCCCC(=O)CCCCC/C=C\CCCCC#CC(O)C#CCCCCCC/C=C/C(O)C#C (configuration not stated) [PETROTETRAYNDIOL D] | 80 | > 10 | > 10 | > 10 | > 10 | > 10 | 66 | 100
8 | C#CCCCCCCCCCCCCCCCC/C=C\CCCC/C=C\CC/C=C/C#C[C@@H](O)C#CCCCCCC/C=C/[C@H](O)C#C [PETROTETRAYNDIOL E] | 83 | 3.4 (≈ 5.19 µM) | 1.8 (≈ 2.75 µM) | 24.5 (≈ 37.4 µM) | 1.1 (≈ 1.68 µM) | 1.7 (≈ 2.6 µM) | 62 | 100
9 | C#C/C=C\CCCCCCCCCCCCCC/C=C\CCCC/C=C\CCCCC#CC(=O)C#CCCCCCC/C=C/[C@H](O)C#C [PETROTETRAYNOL A] | 100 | > 30 | > 30 | > 30 | 5.2 (≈ 7.96 µM) | 4.6 (≈ 7.04 µM) | 76 | 100
10 | C#C/C=C\CCCCCCCCCCCCCC/C=C\CCCC/C=C\CCCC(O)C#CC(O)C#CCCCCCC/C=C/[C@H](O)C#C (some centres not stated) [PETROTETRAYNTRIOL A] | 77 | 18.5 (≈ 27.6 µM) | 12.9 (≈ 19.2 µM) | > 30 | 3.9 (≈ 5.81 µM) | 4.2 (≈ 6.26 µM) | 63 | 100
11 | C#C/C=C\CCCCCCCCCCCCCC/C=C\CCCC/C=C\CCCC/C=C\[C@@H](O)C#CCCCCCC/C=C/[C@H](O)C#C [PETROTRIYNDIOL A] | 90 | 1.3 (≈ 1.98 µM) | 0.8 (≈ 1.22 µM) | 1.8 (≈ 2.74 µM) | 0.6 (≈ 0.913 µM) | 0.8 (≈ 1.22 µM) | 62 | 100
